Laboratory results taken from ChEMBL document CHEMBL1127555, “Novel (4-phenylpiperidinyl)- and (4-phenylpiperazinyl)alkyl-spaced esters of 1-phenylcyclopentanecarboxylic acids as potent sigma-selective compounds” (J Med Chem, 1994).

How the values were obtained:
[1] = molecular target: T1, Glutamate NMDA receptor (Rattus norvegicus) (UniProt P35439+Q00959+Q00960+Q00961+Q62645+Q8VHN2+Q9R1M7); assay: Binding affinity was measured against phencyclidine (PCP) receptor in rat using [3H]-TCP as radioligand at 10 uM
[2] = molecular target: T2, D(1A) dopamine receptor (Rattus norvegicus, UniProt P18901); assay: Binding affinity was measured against dopamine receptor D1 in rat using [3H]SCH-23390 as radioligand
[3] = molecular target: T1, Glutamate NMDA receptor (Rattus norvegicus); assay: Binding affinity was measured against N-methyl-D-aspartate (NMDA) receptor in rat using [3H]CGS-19,755 as radioligand at 10 uM
[4] = molecular target: Sigma 2 receptor; assay: Affinity at sigma-2 site by inhibition of [3H]1,3-di(2-tolyl)guanidine (DTG) binding in guinea pig brain.; set-up: species or system Cavia porcellus
How it was run: (§1)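 Final [3H]DTG 4 nM with varied test concentrations. Incubation 25 °C for 90 min. PEI-soaked GF/B filtration, scintillation counting. Ki from EBDA/LIGAND, at least three determinations in triplicate.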

[5] = molecular target: T3, D(2) dopamine receptor (Rattus norvegicus, UniProt P61169); assay: Binding affinity was measured against dopamine (D2) receptor in rat using [3H]spiperone as radioligand
[6] = molecular target: Sigma 2 receptor; assay: The compound was evaluated for affinity at sigma-2 site by inhibition of [3H]1,3-di(2-tolyl)guanidine (DTG) binding in guinea pig brain; set-up: species or system Cavia porcellus; how it was run: as §1
[7] = Binding affinity for sigma-1 site over dopamine receptor D1 in rat using [3H]SCH-23390 as radioligand
[8] = Binding affinity for sigma-1 site over dopamine (D2) receptor in rat using [3H]spiperone as radioligand
[9] = molecular target: T4, Muscarinic acetylcholine receptor M2 (Rattus norvegicus, UniProt P10980); assay: (§2) Binding affinity was measured as selectivity for sigma 1 site over muscarinic (M2) receptor at 10 uM in rat using [3H]QN as radioligand
T4 sequence (P10980 whole entry): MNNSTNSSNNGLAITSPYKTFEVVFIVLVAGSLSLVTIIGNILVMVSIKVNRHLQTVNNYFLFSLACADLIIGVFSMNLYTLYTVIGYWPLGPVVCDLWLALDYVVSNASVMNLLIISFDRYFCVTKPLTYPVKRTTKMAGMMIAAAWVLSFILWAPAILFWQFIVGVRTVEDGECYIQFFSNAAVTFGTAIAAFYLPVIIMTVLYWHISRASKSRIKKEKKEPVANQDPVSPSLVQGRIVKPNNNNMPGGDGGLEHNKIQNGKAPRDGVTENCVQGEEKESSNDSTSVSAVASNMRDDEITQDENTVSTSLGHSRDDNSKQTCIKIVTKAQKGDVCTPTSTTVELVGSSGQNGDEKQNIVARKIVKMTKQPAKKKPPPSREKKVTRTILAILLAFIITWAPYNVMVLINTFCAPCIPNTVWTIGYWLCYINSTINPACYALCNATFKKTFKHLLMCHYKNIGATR
How it was run: (§3)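 Muscarinic binding, M1 in rat cortex with [3H]pirenzepine 0.5 nM and M2 in rat heart with [3H]QNB 0.05 nM.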

[10] = molecular target: T5, Muscarinic acetylcholine receptor M1 (Rattus norvegicus, UniProt P08482); assay: Binding affinity was measured as selectivity for sigma-1 site over muscarinic (M1) receptor in rat
T5 sequence (P08482 whole entry): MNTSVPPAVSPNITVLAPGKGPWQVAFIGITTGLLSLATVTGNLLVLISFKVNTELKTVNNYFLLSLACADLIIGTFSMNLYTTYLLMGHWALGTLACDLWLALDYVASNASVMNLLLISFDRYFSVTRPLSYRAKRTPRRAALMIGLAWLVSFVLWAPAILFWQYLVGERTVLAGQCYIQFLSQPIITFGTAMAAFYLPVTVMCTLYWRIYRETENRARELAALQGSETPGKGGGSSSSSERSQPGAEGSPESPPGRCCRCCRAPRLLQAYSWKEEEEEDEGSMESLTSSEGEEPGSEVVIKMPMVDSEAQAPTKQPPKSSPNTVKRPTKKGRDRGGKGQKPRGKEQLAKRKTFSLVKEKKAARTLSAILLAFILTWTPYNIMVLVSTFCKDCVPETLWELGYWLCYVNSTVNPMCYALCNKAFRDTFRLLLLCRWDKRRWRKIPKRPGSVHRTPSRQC

[11] = molecular target: T1, Glutamate NMDA receptor (Rattus norvegicus); assay: Binding affinity was measured as selectivity for sigma-1 site over N-methyl-D-aspartate (NMDA) receptor in rat using [3H]CGS-19,755 as radioligand at 10 uM
[12] = molecular target: T1, Glutamate NMDA receptor (Rattus norvegicus); assay: Binding affinity was measured as selectivity for sigma-1 site over phencyclidine (PCP) receptor in rat using [3H]TCP as radioligand at 10 uM
[13] = molecular target: Opioid receptor (Rattus norvegicus) (UniProt P33533+P34975+P33535); assay: Binding affinity was measured as selectivity for sigma-1 site over opioid receptor in rat using [3H]naloxone as radioligand at 10 uM
[14] = molecular target: Glutamate NMDA receptor; assay: Binding affinity was measured against phencyclidine (PCP) receptor in rat using [3H]TCP as radioligand
[15] = molecular target: T6, Opioid receptor (Rattus norvegicus, UniProt P33533+P34975+P33535); assay: Binding affinity was measured against opioid receptor in rat using [3H]naloxone as radioligand
[16] = molecular target: T5, Muscarinic acetylcholine receptor M1; assay: Binding affinity was measured against muscarinic (M1) receptor in rat using [3H]pirenzepine as radioligand
[17] = molecular target: T4, Muscarinic acetylcholine receptor M2; assay: Binding affinity was measured against muscarinic (M2) receptor at 10 uM in rat using [3H]QN as radioligand
[18] = molecular target: T7, Muscarinic acetylcholine receptor M2 (Rattus norvegicus) (UniProt P10980); assay: as §2; how it was run: as §3
T7 sequence (whole entry): T4 sequence (P10980 whole entry)

[19] = molecular target: T5, Muscarinic acetylcholine receptor M1; assay: Binding affinity was measured as selectivity for sigma-1 site over muscarinic (M1) receptor in rat using [3H]pirenzepine as radioligand
[20] = molecular target: T3, D(2) dopamine receptor; assay: The nitro derivative RLH-033 shows significant selectivity for the [3H]-(=)-PENT site over dopamine 2 in rat using [3H]SCH-23390 as radioligand
[21] = molecular target: T2, D(1A) dopamine receptor; assay: The nitro derivative RLH-033 shows significant selectivity for the [3H]-(=)-PENT site over […] in rat using [3H]SCH-23390 as radioligand
[22] = molecular target: T5, Muscarinic acetylcholine receptor M1; assay: The nitro derivative RLH-033 shows significant selectivity for the [3H]-(=)-PENT site over muscarinic 1 in rat using [3H]pirenzepine as radioligand
[23] = molecular target: T4, Muscarinic acetylcholine receptor M2; assay: The nitro derivative RLH-033 shows significant selectivity for the [3H]-(=)-PENT site over muscarinic 2 in rat using [3H]QN as radioligand
[24] = molecular target: T6, Opioid receptor; assay: Binding affinity was measured as selectivity for sigma-1 site over opioid receptor in rat using [3H]naloxone as radioligand
[25] = molecular target: Glutamate NMDA receptor; assay: Binding affinity was measured as selectivity for sigma-1 site over phencyclidine (PCP) receptor in rat using [3H]TCP as radioligand
[26] = molecular target: T3, D(2) dopamine receptor; assay: Iodo derivative shows a potent sigma binding ligand, had some affinity for D2 site in rat

T3 sequence (P61169 whole entry): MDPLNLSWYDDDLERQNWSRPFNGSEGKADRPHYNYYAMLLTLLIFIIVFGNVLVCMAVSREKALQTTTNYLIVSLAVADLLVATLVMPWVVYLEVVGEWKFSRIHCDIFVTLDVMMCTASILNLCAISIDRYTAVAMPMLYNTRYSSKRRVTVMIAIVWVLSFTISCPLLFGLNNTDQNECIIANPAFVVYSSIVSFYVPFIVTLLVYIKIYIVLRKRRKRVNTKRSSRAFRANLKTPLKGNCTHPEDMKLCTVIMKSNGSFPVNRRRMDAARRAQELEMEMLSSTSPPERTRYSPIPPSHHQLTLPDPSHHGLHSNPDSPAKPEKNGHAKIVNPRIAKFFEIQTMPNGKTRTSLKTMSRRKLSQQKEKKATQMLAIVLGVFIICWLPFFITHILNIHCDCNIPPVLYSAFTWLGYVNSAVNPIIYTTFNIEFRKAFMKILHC
T2 sequence (P18901 whole entry): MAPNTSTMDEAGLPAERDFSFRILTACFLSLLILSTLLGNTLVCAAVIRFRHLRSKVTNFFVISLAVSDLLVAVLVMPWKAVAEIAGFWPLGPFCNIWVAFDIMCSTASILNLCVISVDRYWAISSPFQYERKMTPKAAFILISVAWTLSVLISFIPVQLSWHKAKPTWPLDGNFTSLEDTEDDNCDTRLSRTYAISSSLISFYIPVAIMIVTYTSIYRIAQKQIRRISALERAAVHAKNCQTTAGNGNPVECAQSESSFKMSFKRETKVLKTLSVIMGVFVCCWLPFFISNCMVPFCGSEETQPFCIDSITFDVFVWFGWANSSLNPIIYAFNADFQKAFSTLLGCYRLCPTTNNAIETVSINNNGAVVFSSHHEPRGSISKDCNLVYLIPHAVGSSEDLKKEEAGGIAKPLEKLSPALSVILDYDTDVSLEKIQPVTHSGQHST
Chain of Opioid receptor (Rattus norvegicus) (P33533 whole entry, looked up): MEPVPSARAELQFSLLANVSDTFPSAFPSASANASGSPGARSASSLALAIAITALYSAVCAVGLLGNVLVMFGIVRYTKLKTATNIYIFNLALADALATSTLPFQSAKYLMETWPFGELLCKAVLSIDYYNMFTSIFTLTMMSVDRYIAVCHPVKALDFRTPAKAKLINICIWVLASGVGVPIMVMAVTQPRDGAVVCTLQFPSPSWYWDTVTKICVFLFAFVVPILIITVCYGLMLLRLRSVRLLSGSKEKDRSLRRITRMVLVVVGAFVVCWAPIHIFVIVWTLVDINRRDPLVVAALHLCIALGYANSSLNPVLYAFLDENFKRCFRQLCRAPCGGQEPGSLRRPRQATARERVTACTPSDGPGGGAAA
Chain of Opioid receptor (Rattus norvegicus) (P33535 whole entry, looked up): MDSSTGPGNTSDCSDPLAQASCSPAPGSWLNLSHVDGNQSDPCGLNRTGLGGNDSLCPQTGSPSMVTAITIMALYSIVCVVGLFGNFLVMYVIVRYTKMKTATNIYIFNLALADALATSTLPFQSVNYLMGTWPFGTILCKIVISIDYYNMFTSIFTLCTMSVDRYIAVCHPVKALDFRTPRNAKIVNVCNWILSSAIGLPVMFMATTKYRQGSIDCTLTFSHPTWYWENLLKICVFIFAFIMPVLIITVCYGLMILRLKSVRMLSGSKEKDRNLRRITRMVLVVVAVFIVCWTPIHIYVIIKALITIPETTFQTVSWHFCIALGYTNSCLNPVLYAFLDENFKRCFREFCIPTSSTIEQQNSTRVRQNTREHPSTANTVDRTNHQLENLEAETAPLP
Chain of Opioid receptor (Rattus norvegicus) (P34975 whole entry, looked up): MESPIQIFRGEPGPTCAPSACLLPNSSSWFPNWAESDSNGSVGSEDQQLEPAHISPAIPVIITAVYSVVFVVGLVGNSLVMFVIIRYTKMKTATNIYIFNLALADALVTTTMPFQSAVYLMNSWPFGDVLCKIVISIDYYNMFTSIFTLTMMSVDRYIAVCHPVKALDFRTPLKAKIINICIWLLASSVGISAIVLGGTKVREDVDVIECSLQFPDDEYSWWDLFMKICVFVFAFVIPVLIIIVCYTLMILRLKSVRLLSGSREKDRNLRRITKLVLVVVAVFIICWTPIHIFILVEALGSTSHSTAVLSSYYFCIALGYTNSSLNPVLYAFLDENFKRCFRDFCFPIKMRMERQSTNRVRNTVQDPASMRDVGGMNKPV

SMILES: CCN(CC)CCOC(=O)C1(c2ccccc2)CCCC1
- inhibition [1]: 11%
- Ki [2]: > 1000 nM
- inhibition [3]: 19%
- Ki [4]: 658 nM
- Ki [5]: > 500 nM

SMILES: COc1ccc(C2(C(=O)OCCCN3CCC(c4ccccc4)CC3)CCCC2)cc1
- Ki [6]: 1.71 nM
- Ki [7]: 6000 nM
- Ki [8]: 1000 nM

SMILES: O=C(OCCN1CCN(c2ccccc2)CC1)C1(c2ccc(Cl)cc2)CCCC1
- Ki [6]: 763 nM

SMILES: O=C(OCCCCCCN1CCC(c2ccccc2)CC1)C1(c2ccccc2)CCCC1
- Ki [6]: 1.88 nM

SMILES: O=C(OCCCN1CCC(c2ccccc2)CC1)C1(c2ccccc2)CCCC1
- Ki [6]: 1.17 nM
- Ki [7]: 10000 nM
- Ki [8]: 1200 nM
- Ki [9]: 670 nM
- Ki [10]: 170 nM

SMILES: O=C(CCCN1CCC(O)(c2ccc(Cl)cc2)CC1)c1ccc(F)cc1
- inhibition [3]: 25%

SMILES: O=C(OCCN1CCN(c2ccccc2)CC1)C1(c2ccc([N+](=O)[O-])cc2)CCCC1
- inhibition [11]: 19%
- Ki [6]: 30.3 nM
- Ki [7]: 1000 nM
- inhibition [12]: 10%
- Ki [8]: 500 nM
- inhibition [13]: 25%

SMILES: CC(C)=CCN1CC[C@]2(C)c3cc(O)ccc3C[C@H]1[C@H]2C (single isomer, unassigned) [(+)-PENTAZOCINE]
- Ki [14]: 4190 nM
- Ki [15]: 651 nM
- Ki [16]: 225 nM
- Ki [17]: 525 nM
- Ki [2]: > 5000 nM
- Ki [5]: > 5000 nM

SMILES: N#Cc1ccc(C2(C(=O)OCCN3CCC(c4ccccc4)CC3)CCCC2)cc1
- Ki [6]: 26.8 nM
- Ki [7]: > 1000 nM
- Ki [8]: 195 nM

SMILES: O=C(OCCN1CCN(c2ccccc2)CC1)C1(c2ccc(I)cc2)CCCC1
- Ki [6]: 293 nM
- Ki [7]: 650 nM
- inhibition [12]: 7%
- Ki [8]: 215 nM
- inhibition [13]: 25%

SMILES: O=C(OCCCN1CCC(c2ccccc2)CC1)C1(c2ccc(Cl)cc2)CCCC1
- Ki [6]: 4.41 nM

SMILES: O=C(OCCN1CCC(c2ccccc2)CC1)C1(c2ccccc2)CCCC1
- inhibition [11]: 15%
- inhibition [18]: 20%
- Ki [19]: 170 nM
- Ki [6]: 52.3 nM
- Ki [7]: 4900 nM
- inhibition [12]: 8%
- Ki [8]: 1100 nM
- inhibition [13]: 63%

SMILES: O=C(OCCCN1CCC(c2ccccc2)CC1)C1(c2ccc(I)cc2)CCCC1
- Ki [6]: 6.49 nM

SMILES: O=C(OCCCCN1CCC(c2ccccc2)CC1)C1(c2ccccc2)CCCC1
- Ki [6]: 0.69 nM
- Ki [7]: 3100 nM
- Ki [8]: 470 nM

SMILES: O=C(OCCCN1CCC(c2ccccc2)CC1)C1(c2ccc([N+](=O)[O-])cc2)CCCC1
- Ki [6]: 0.88 nM

SMILES: COc1ccc(C2(C(=O)OCCN3CCC(c4ccccc4)CC3)CCCC2)cc1
- Ki [6]: 31.8 nM

SMILES: COc1ccc2c(c1)[C@]13CCCC[C@@H]1[C@H](C2)N(C)CC3 [DEXTROMETHORPHAN]
- Ki [17]: > 10000 nM
- inhibition [3]: 2%

SMILES: O=C(OCCN1CCN(c2ccccc2)CC1)C1(c2ccccc2)CCCC1
- inhibition [11]: 7%
- inhibition [18]: 98%
- Ki [6]: 696 nM
- inhibition [12]: 1%
- Ki [8]: > 500 nM
- inhibition [13]: 43%
- Ki [10]: 1470 nM

SMILES: O=C(OCCN1CCC(c2ccccc2)CC1)C1(c2ccc(Cl)cc2)CCCC1
- Ki [6]: 23.9 nM

SMILES: O=C(OCCCCCN1CCC(c2ccccc2)CC1)C1(c2ccccc2)CCCC1
- Ki [6]: 1.05 nM

SMILES: O=C(OCCN1CCC(c2ccccc2)CC1)C1(c2ccc([N+](=O)[O-])cc2)CCCC1
- Ki [20]: > 7000 nM
- inhibition [11]: 12%
- Ki [21]: > 58000 nM
- Ki [19]: 880 nM
- Ki [22]: > 17600 nM
- Ki [6]: 3.93 nM
- Ki [7]: 2900 nM
- inhibition [12]: 7%
- Ki [8]: 350 nM
- inhibition [13]: 42%
- Ki [9]: 1710 nM
- Ki [23]: > 34200 nM

SMILES: Cc1ccccc1NC(=N)Nc1ccccc1C
- Ki [24]: 3950 nM
- inhibition [11]: 0%
- Ki [7]: > 5000 nM
- Ki [8]: > 5000 nM
- Ki [9]: 2960 nM
- Ki [25]: 6690 nM
- Ki [10]: 744 nM

SMILES: O=C(OCCN1CCC(c2ccccc2)CC1)C1(c2ccc(I)cc2)CCCC1
- Ki [26]: 55 nM
- Ki [6]: 52 nM
- Ki [7]: > 1000 nM
- inhibition [12]: 8%
- inhibition [13]: 25%
